One may read the inhibition as the percentage by which the read-out fell short of the control. Low values mean a weak effect, high ones a strong effect. For orientation: IC50 means the concentration at which inhibition is half-maximal. A higher IC50 goes with weaker potency.

Each structure is given as a SMILES string.

Among the data in ChEMBL document CHEMBL4043083, “Design and synthesis of bicyclic acetals as Beta Secretase (BACE1) inhibitors” (Bioorg Med Chem, 2017) are inhibition and IC50 values, retold here.

In the first assay the target is T1, Beta-secretase 1 (Homo sapiens, UniProt P56817). The assay can be described thus: Inhibition of BACE1 (unknown origin) at 10 uM pre-incubated for 10 mins before addition of fluorescent substrate HiLyte FluorTM 488-Glu-Val-Asn-Leu-Asp-Ala-Glu-Phe-Lys and measured over 30 mins. The method in brief: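 BACE1 (1 µg/mL) preincubated with inhibitor at 10 µM, 10 min, 25 °C, then reaction started by adding the internally quenched substrate (QXL 520 quencher). Fluorescence (ex 490/em 520 nm) read over 30 min at 25 °C. Percent inhibition = (1−Vs/Vo)×100 from initial velocities with and without inhibitor.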
T1 sequence (P56817 whole entry): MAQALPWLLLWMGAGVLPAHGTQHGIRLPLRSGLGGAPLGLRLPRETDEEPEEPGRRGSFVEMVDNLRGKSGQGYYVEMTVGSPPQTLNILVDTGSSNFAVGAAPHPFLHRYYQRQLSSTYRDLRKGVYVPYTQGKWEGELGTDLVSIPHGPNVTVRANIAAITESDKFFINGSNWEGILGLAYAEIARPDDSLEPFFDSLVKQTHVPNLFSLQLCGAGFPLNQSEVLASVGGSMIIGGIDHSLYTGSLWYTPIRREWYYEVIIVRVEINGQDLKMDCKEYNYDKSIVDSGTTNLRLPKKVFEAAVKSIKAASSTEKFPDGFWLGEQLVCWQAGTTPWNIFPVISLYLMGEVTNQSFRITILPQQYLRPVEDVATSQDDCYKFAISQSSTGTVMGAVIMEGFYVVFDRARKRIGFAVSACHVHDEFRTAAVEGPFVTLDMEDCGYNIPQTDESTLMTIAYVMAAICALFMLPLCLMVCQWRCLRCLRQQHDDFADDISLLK
With `O=C([C@@H]1O[C@@H]2O[C@H]1C(=O)N(Cc1ccccc1)[C@H]2Cc1ccccc1)N1CCCCC1`, the inhibition is 15%.

`C#CCNC(=O)[C@@H]1O[C@H]2CN(Cc3ccccc3)C[C@@H]1O2`: the inhibition was 0%.

As for `COC(=O)[C@H](c1ccccc1)N1C[C@@H]2O[C@@H](C(=O)N3CCCCC3)[C@@H](O2)C1=O`, the inhibition stood at 0%.

`COC(=O)[C@H]1O[C@H]2O[C@@H]1C(=S)N(Cc1ccccc1)[C@@H]2Cc1ccccc1`: the inhibition stood at 9%.

As for `O=C(NC1CCCCC1)[C@@H]1O[C@@]2(c3ccccc3)CN(C(c3ccccc3)c3ccccc3)C(=O)[C@@H]1O2`, the inhibition amounted to 0%.

Consider `O=C([C@@H]1O[C@H]2CN(Cc3ccccc3)C(=O)[C@@H]1O2)N1CCCCC1`, for which the inhibition amounted to 36%.

Take `CC(C)C[C@@H](CO)NC(=O)[C@@H]1O[C@H]2CN(Cc3ccccc3)C(=O)[C@@H]1O2`: the inhibition turned out to be 8%.

As to `CCOC(=O)N1CCN(C(=O)[C@@H]2O[C@H]3CN(Cc4ccccc4)C(=S)[C@@H]2O3)CC1`, the inhibition was found to be 0%.

`CCOC(=O)N1CCN(C(=O)[C@@H]2O[C@@H]3O[C@H]2C(=S)N(Cc2ccccc2)[C@H]3Cc2ccccc2)CC1` had an inhibition of 16%.

The compound `CC(C)C[C@@H](CO)NC(=O)[C@H]1O[C@@H]2CN(Cc3ccccc3)C(=O)[C@H]1O2` displayed an inhibition of 0%.

Turning to `CC(C)C[C@H](CO)NC(=O)[C@H]1O[C@@H]2CN(Cc3ccccc3)C(=O)[C@H]1O2`, the inhibition is 0%.

In turn, `COC(=O)[C@@H]1O[C@@H]2O[C@H]1C(=S)N(Cc1ccccc1)[C@H]2Cc1ccccc1` yielded an inhibition of 61%.

`O=C([C@@H]1O[C@@]2(c3ccccc3)CN(Cc3ccccc3)C(=O)[C@@H]1O2)N1CCOCC1` came in with an inhibition of 0%.

Take `COC(=O)[C@H](CC(C)C)N1C[C@@H]2O[C@@H](C(=O)N3CCCCC3)[C@@H](O2)C1=O`: the inhibition came to 46%.

The compound `O=C([C@@H]1O[C@H]2CN(Cc3ccccc3)C(=S)[C@@H]1O2)N1CCOCC1` showed an inhibition of 10%.

In turn, `CCOC(=O)N1CCN(C(=O)[C@H]2O[C@H]3O[C@@H]2C(=S)N(Cc2ccccc2)[C@@H]3Cc2ccccc2)CC1` registered an inhibition of 5%.

Turning to `C#CCNC(=O)[C@@H]1O[C@@H]2O[C@H]1C(=O)N(Cc1ccccc1)[C@H]2Cc1ccccc1`, the inhibition was determined as 29%.

`O=C([C@@H]1O[C@@H]2O[C@H]1C(=S)N(Cc1ccccc1)[C@H]2Cc1ccccc1)N1CCOCC1` had an inhibition of 0%.

As to `COC(=O)[C@@H]1O[C@H]2CN(Cc3ccccc3)C(=S)[C@@H]1O2`, the inhibition came to 16%.

For `O=C([C@H]1O[C@H]2O[C@@H]1C(=S)N(Cc1ccccc1)[C@@H]2Cc1ccccc1)N1CCOCC1`, the inhibition came out at 32%.

As for `CC(C)C[C@H](CO)NC(=O)[C@@H]1O[C@H]2CN(Cc3ccccc3)C(=O)[C@@H]1O2`, the inhibition was determined as 0%.

A further assay concerns the target T1, Beta-secretase 1. The assay can be described thus: Inhibition of BACE1 (unknown origin) pre-incubated for 10 mins before addition of fluorescent substrate HiLyte FluorTM 488-Glu-Val-Asn-Leu-Asp-Ala-Glu-Phe-Lys and measured over 30 mins. In short, it runs like this: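 Kit-based fluorometric BACE1 assay. Enzyme at 1 µg/mL, preincubated 10 min at 25 °C with inhibitor across 0.003–30 µM before substrate (QXL 520-quenched) addition. Initial velocities taken from ex 490/em 520 nm fluorescence over 30 min at 25 °C. IC50 from the dose-response, run in triplicate in three independent experiments, given as mean ± SD.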
In turn, `COC(=O)[C@@H]1O[C@@H]2O[C@H]1C(=S)N(Cc1ccccc1)[C@H]2Cc1ccccc1` displayed a 50% inhibitory concentration (IC50) of 2600 nM.
